# Experimental data from ChEMBL document CHEMBL2412964, “Discovery of novel tetrahydro-pyrazolo [4,3-c] pyridines for the treatment of neuropathic pain: synthesis and neuropharmacology” (Eur J Med Chem, 2013).
# Columns and labels:
# Rattus norvegicus [1] = assay: Antinociceptive activity in Wistar rat partial sciatic nerve ligation model assessed as reversal of tactile allodynia at 100 mg/kg, ip after 120 mins relative to control; format: functional; conditions: route intraperitoneal
# Rattus norvegicus [2] = assay: Antinociceptive activity in Wistar rat partial sciatic nerve ligation model assessed as reversal of mechanical allodynia at 100 mg/kg, ip after 120 mins (reference value: 2.9 +/- 0.3%); format: functional; conditions: route intraperitoneal
# Mus musculus [3] = assay: Antinociceptive activity in Swiss albino mouse assessed as inhibition of formalin-induced flinching at 100 mg/kg administered 30 mins prior to test measured for 10 to 30 mins relative to control; format: functional
# Rattus norvegicus [4] = assay: Antinociceptive activity in Wistar rat chronic constriction injury model assessed as reversal of mechanical allodynia at 100 mg/kg, ip after 60 mins (reference value: 4.9 +/- 1.0%); format: functional; conditions: route intraperitoneal
# Rattus norvegicus [5] = assay: Antinociceptive activity in Wistar rat partial sciatic nerve ligation model assessed as reversal of spontaneous pain response at 100 mg/kg, ip after 60 mins (reference value: 2.9 +/- 0.3%); format: functional; conditions: route intraperitoneal
# Rattus norvegicus [6] = assay: Antinociceptive activity in Wistar rat partial sciatic nerve ligation model assessed as reversal of mechanical allodynia at 100 mg/kg, ip after 30 mins (reference value: 2.9 +/- 0.3%); format: functional; conditions: route intraperitoneal
# Mus musculus [7] = assay: Neurotoxicity in Swiss albino mouse assessed as minimal motor impairment at 300 mg/kg after 0.5 hrs by rotarod test; format: toxicity, organism-based; design: dose 300 mg/kg; conditions: in vivo
# How it was run: (§1)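 Swiss albino mice of either sex, 20-25 g, dosed at 30, 100 and 300 mg/kg, three per group. Minimal motor impairment scored by rotarod at 0.5 and 4.0 h after dosing. Reported value is the lowest dose giving impairment in half or more of the mice.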
# Rattus norvegicus [8] = assay: Antinociceptive activity in Wistar rat chronic constriction injury model assessed as reversal of spontaneous pain response at 100 mg/kg, ip after 60 mins (reference value: 4.6 +/- 0.6%); format: functional; conditions: route intraperitoneal
# Rattus norvegicus [9] = assay: Antinociceptive activity in Wistar rat chronic constriction injury model assessed as reversal of cold allodynia at 100 mg/kg, ip after 30 mins (reference value: 0.6 +/- 2.7%); format: functional; conditions: route intraperitoneal
# Mus musculus [10] = assay: Antinociceptive activity in Swiss albino mouse assessed as inhibition of acetic acid-induced writhing at 100 mg/kg administered 30 mins prior to acetic acid-challenge measured for 30 mins relative to control; format: functional
# How it was run: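 Swiss albino mice (20–25 g, either sex); writhing induced by i.p. 0.1 mL of 2.0% v/v acetic acid given half an hour after test compound dosing.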
# Mus musculus [11] = assay: Antinociceptive activity in Swiss albino mouse assessed as inhibition of formalin-induced flinching at 100 mg/kg administered 30 mins prior to test measured up to 5 mins relative to control; format: functional
# Rattus norvegicus [12] = assay: Antinociceptive activity in Wistar rat chronic constriction injury model assessed as reversal of spontaneous pain response at 100 mg/kg, ip after 30 mins (reference value: 8.9 +/- 4.6%); format: functional; conditions: route intraperitoneal
# Rattus norvegicus [13] = assay: Antinociceptive activity in Wistar rat partial sciatic nerve ligation model assessed as reversal of tactile allodynia at 100 mg/kg, ip after 60 mins (reference value: 12.5 +/- 1.2%); format: functional; conditions: route intraperitoneal
# Rattus norvegicus [14] = assay: Antinociceptive activity in Wistar rat chronic constriction injury model assessed as reversal of spontaneous pain response at 100 mg/kg, ip after 120 mins (reference value: 4.5 +/- 0.2%); format: functional; conditions: route intraperitoneal
# Rattus norvegicus [15] = assay: Antinociceptive activity in Wistar rat partial sciatic nerve ligation model assessed as reversal of mechanical allodynia at 100 mg/kg, ip after 60 mins (reference value: 2.8 +/- 0.3%); format: functional; conditions: route intraperitoneal
# Rattus norvegicus [16] = assay: Antinociceptive activity in Wistar rat partial sciatic nerve ligation model assessed as reversal of spontaneous pain response at 100 mg/kg, ip after 30 mins (reference value: 3.2 +/- 0.3%); format: functional; conditions: route intraperitoneal
# Rattus norvegicus [17] = assay: Antinociceptive activity in Wistar rat partial sciatic nerve ligation model assessed as reversal of spontaneous pain response at 100 mg/kg, ip after 120 mins (reference value: 1.2 +/- 0.1%); format: functional; conditions: route intraperitoneal
# Rattus norvegicus [18] = assay: Antinociceptive activity in Wistar rat chronic constriction injury model assessed as reversal of tactile allodynia at 100 mg/kg, ip after 30 mins (reference value: 3.4 +/- 0.8%); format: functional; conditions: route intraperitoneal
# Rattus norvegicus [19] = assay: Antinociceptive activity in Wistar rat chronic constriction injury model assessed as reversal of cold allodynia at 100 mg/kg, ip after 60 mins (reference value: 6.3 +/- 1.9%); format: functional; conditions: route intraperitoneal
# Rattus norvegicus [20] = assay: Antinociceptive activity in Wistar rat partial sciatic nerve ligation model assessed as reversal of cold allodynia at 100 mg/kg, ip after 30 mins (reference value: 4.1 +/- 1.0%); format: functional; conditions: route intraperitoneal
# Rattus norvegicus [21] = assay: Antinociceptive activity in Wistar rat chronic constriction injury model assessed as reversal of cold allodynia at 100 mg/kg, ip after 120 mins (reference value: 5.4 +/- 1.9%); format: functional; conditions: route intraperitoneal
# Rattus norvegicus [22] = assay: Antinociceptive activity in Wistar rat partial sciatic nerve ligation model assessed as reversal of cold allodynia at 100 mg/kg, ip after 60 mins (reference value: 2.5 +/- 0.3%); format: functional; conditions: route intraperitoneal
# Mus musculus [23] = assay: Neurotoxicity in Swiss albino mouse assessed as minimal motor impairment at 300 mg/kg after 4 hrs by rotarod test; format: toxicity, organism-based; design: dose 300 mg/kg; conditions: in vivo; how it was run: as §1
# Rattus norvegicus [24] = assay: Antinociceptive activity in Wistar rat chronic constriction injury model assessed as reversal of tactile allodynia at 100 mg/kg, ip after 60 mins (reference value: 1.3 +/- 0.3%); format: functional; conditions: route intraperitoneal
# Rattus norvegicus [25] = assay: Antinociceptive activity in Wistar rat chronic constriction injury model assessed as reversal of tactile allodynia at 100 mg/kg, ip after 120 mins (reference value: 4.1 +/- 2.1%); format: functional; conditions: route intraperitoneal
# Rattus norvegicus [26] = assay: Antinociceptive activity in Wistar rat chronic constriction injury model assessed as reversal of mechanical allodynia at 100 mg/kg, ip after 120 mins (reference value: 5.3 +/- 0.5%); format: functional; conditions: route intraperitoneal
# Rattus norvegicus [27] = assay: Antinociceptive activity in Wistar rat partial sciatic nerve ligation model assessed as reversal of tactile allodynia at 100 mg/kg, ip after 30 mins (reference value: 7.7 +/- 0.7%); format: functional; conditions: route intraperitoneal
# Rattus norvegicus [28] = assay: Antinociceptive activity in Wistar rat chronic constriction injury model assessed as reversal of mechanical allodynia at 100 mg/kg, ip after 30 mins (reference value: 4.7 +/- 2.1%); format: functional; conditions: route intraperitoneal
# Rattus norvegicus [29] = assay: Antinociceptive activity in Wistar rat partial sciatic nerve ligation model assessed as reversal of cold allodynia at 100 mg/kg, ip after 120 mins (reference value: 1.5 +/- 0.5%); format: functional; conditions: route intraperitoneal
Structure (SMILES),Activity (Rattus norvegicus [1]) [%],Activity (Rattus norvegicus [2]) [%],Activity (Rattus norvegicus [4]) [%],Activity (Rattus norvegicus [5]) [%],Activity (Rattus norvegicus [6]) [%],Activity (Rattus norvegicus [8]) [%],Activity (Rattus norvegicus [9]) [%],Activity (Rattus norvegicus [12]) [%],Activity (Rattus norvegicus [13]) [%],Activity (Rattus norvegicus [14]) [%],Activity (Rattus norvegicus [15]) [%],Activity (Rattus norvegicus [16]) [%],Activity (Rattus norvegicus [17]) [%],Activity (Rattus norvegicus [18]) [%],Activity (Rattus norvegicus [19]) [%],Activity (Rattus norvegicus [20]) [%],Activity (Rattus norvegicus [21]) [%],Activity (Rattus norvegicus [22]) [%],Activity (Rattus norvegicus [24]) [%],Activity (Rattus norvegicus [25]) [%],also measured
CCN1CCc2c(c(C)nn2C(=O)Nc2ccc(Br)cc2)C1,29.2,40,66.7,60.8,50,65.1,67.4,73.9,58.3,63.6,70,56.7,41.3,57.7,38.1,59.7,32.6,43.7,70.5,57.7,inhibition in vivo at 100 mg/kg (Mus musculus [3]): 81.6%; Activity (Mus musculus [7]): Non-toxic; inhibition in vivo at 100 mg/kg (Mus musculus [10]): 59.7%; inhibition in vivo at 100 mg/kg (Mus musculus [11]): 1.7%; Activity (Mus musculus [23]): Non-toxic; Activity (Rattus norvegicus [26]): 61.1%; Activity (Rattus norvegicus [27]): 58.3%; Activity (Rattus norvegicus [28]): 83.3%; Activity (Rattus norvegicus [29]): 41.5%
CCN1CCc2c(c(C)nn2C(=O)Nc2ccc(F)cc2F)C1,39.2,63.3,58.9,28.2,62.1,63.6,72.7,69.3,41.7,72.8,58.9,59.2,14.7,39.3,53.1,58.7,40.6,35.4,69.6,67,inhibition in vivo at 100 mg/kg (Mus musculus [3]): 14.3%; Activity (Mus musculus [7]): Non-toxic; inhibition in vivo at 100 mg/kg (Mus musculus [10]): 76.3%; inhibition in vivo at 100 mg/kg (Mus musculus [11]): 7.8%; Activity (Mus musculus [23]): Non-toxic; Activity (Rattus norvegicus [26]): 63.3%; Activity (Rattus norvegicus [27]): 58.3%; Activity (Rattus norvegicus [28]): 62.1%; Activity (Rattus norvegicus [29]): 40%
CCN1CCc2c(c(C(C)(C)C)nn2C(=O)Nc2ccc(Cl)cc2)C1,28.5,11.1,11.7,13.9,11.1,22.3,17.8,18.3,3.5,12.5,16.7,20.9,6.3,13.8,10.8,18.2,10.5,17.2,13.8,12.8,inhibition in vivo at 100 mg/kg (Mus musculus [3]): 68.3%; Activity (Mus musculus [7]): Non-toxic; inhibition in vivo at 100 mg/kg (Mus musculus [10]): 15.8%; inhibition in vivo at 100 mg/kg (Mus musculus [11]): 3.5%; Activity (Mus musculus [23]): Non-toxic; Activity (Rattus norvegicus [26]): 2.2%; Activity (Rattus norvegicus [27]): 15.1%; Activity (Rattus norvegicus [28]): 20%; Activity (Rattus norvegicus [29]): 10.6%
CCN1CCc2c(c(C)nn2C(=O)Nc2cccc(C(F)(F)F)c2)C1,11.1,10.6,20.5,10.2,15.6,15.2,12.1,13.3,11.1,12.5,11.1,20.7,13.8,4.41,13.7,30.2,7,15.7,11.8,11.8,inhibition in vivo at 100 mg/kg (Mus musculus [3]): 23.1%; Activity (Mus musculus [7]): Non-toxic; inhibition in vivo at 100 mg/kg (Mus musculus [10]): 56.1%; inhibition in vivo at 100 mg/kg (Mus musculus [11]): 4.4%; Activity (Mus musculus [23]): Non-toxic; Activity (Rattus norvegicus [26]): 21.8%; Activity (Rattus norvegicus [27]): 69.7%; Activity (Rattus norvegicus [28]): 13.4%; Activity (Rattus norvegicus [29]): 20.9%
CCN1CCc2c(c(C(C)(C)C)nn2C(=O)Nc2cc(C)ccc2F)C1,4.5,8.8,12.7,9.9,12.1,20.5,3.4,14.4,12.2,53.9,12.1,15.5,7.5,19.7,7.1,19.3,12,16.4,12.2,4.5,inhibition in vivo at 100 mg/kg (Mus musculus [3]): 60.5%; Activity (Mus musculus [7]): Non-toxic; inhibition in vivo at 100 mg/kg (Mus musculus [10]): 17.5%; inhibition in vivo at 100 mg/kg (Mus musculus [11]): 7%; Activity (Mus musculus [23]): Non-toxic; Activity (Rattus norvegicus [26]): 8.8%; Activity (Rattus norvegicus [27]): 12.2%; Activity (Rattus norvegicus [28]): 13.8%; Activity (Rattus norvegicus [29]): 19.3%
CCN1CCc2c(c(C)nn2C(=O)Nc2cc(C)ccc2F)C1,3.5,18.2,42.9,26.6,44.8,11,15,15,15.1,51.8,40.2,57.6,17.3,6.6,21.2,13,2.8,16,9.9,13.7,inhibition in vivo at 100 mg/kg (Mus musculus [3]): 15%; Activity (Mus musculus [7]): Non-toxic; inhibition in vivo at 100 mg/kg (Mus musculus [10]): 10.5%; inhibition in vivo at 100 mg/kg (Mus musculus [11]): 5.2%; Activity (Mus musculus [23]): Non-toxic; Activity (Rattus norvegicus [26]): 14.3%; Activity (Rattus norvegicus [27]): 20.2%; Activity (Rattus norvegicus [28]): 35.7%; Activity (Rattus norvegicus [29]): 7.9%
NCC1(CC(=O)O)CCCCC1 [GABAPENTIN],58.5,55.8,78.6,94.2,86.2,91.2,58,71.2,56.1,88.8,91.3,92.9,82.4,35.4,42.9,54.1,35.6,58.2,59.4,50.7,Activity (Rattus norvegicus [26]): 75.7%; Activity (Rattus norvegicus [27]): 43.1%; Activity (Rattus norvegicus [28]): 92.9%; Activity (Rattus norvegicus [29]): 32.1%
